The nature of series [1]: Pharmacokinetics analysis in male ICR mice. The format is in vivo, mouse. To be noted: 3 mg/kg. An outline of the steps:
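Male ICR mice, n=4 per group, dosed at 3 mg/kg. Intravenous dosing as a solution in 40% dimethylformamide; oral dosing as a suspension in 0.5% methyl cellulose. About 50 μl orbital-vein blood drawn at 0.083 (i.v. only), 0.25, 0.5, 1, 2, 4, 8 and 24 h. Plasma stored at −70°C.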

The next series has as its system Tg(MMTV-PyVT) mouse. In words: Tg. It is filed as in vivo. To be noted: 100 mg/kg intraperitoneally every other day for 6 weeks.
Another series has as its system 67LR. As to the kind of experiment: Membranous 67LR level by immunoblotting. It is filed as cell-based.
The target of the next series is KRS–AIMP2 (Homo sapiens, UniProt Q15046). In words: Quantification of the KRS–AIMP2 interaction. The format is binding. The following applies: 0–100 μM. An outline of the steps: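 AlphaScreen format. His-tagged KRS incubated overnight at 4°C with test compound (0–100 μM final). Ni-chelate donor beads (0.01 mg/ml final) added for 15 min. Acceptor beads (0.01 mg/ml final) and biotinylated AIMP2(1–48)–thioredoxin fusion then added for 1.5 h. Emission read at 520–620 nm, room temperature, triplicate.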
Sequence of KRS–AIMP2 (Q15046 whole entry, the tested form may be a part): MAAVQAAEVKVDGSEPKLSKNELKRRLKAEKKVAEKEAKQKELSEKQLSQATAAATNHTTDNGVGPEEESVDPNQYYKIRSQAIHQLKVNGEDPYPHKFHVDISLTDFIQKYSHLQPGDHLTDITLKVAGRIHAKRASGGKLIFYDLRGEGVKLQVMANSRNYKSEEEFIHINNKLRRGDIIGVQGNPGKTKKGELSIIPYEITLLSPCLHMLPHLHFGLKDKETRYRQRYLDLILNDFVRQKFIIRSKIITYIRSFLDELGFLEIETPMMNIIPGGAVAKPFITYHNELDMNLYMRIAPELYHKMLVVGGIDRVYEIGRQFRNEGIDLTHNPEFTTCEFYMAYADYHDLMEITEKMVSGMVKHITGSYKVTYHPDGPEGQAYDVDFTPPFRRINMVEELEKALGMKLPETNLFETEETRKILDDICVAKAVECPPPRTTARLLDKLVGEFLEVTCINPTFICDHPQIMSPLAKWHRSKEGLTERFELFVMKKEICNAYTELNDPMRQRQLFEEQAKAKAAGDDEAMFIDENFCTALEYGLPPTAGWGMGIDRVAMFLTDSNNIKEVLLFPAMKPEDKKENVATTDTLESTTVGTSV
Sequence of KRS–AIMP2 (Q13155 1-48 partner limits assumed): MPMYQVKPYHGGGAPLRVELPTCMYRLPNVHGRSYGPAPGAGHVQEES

The subject of the next series is MMP-2. As to the kind of experiment: MMP-2 zymography. The format is cell-based. The method in brief:
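H226 cells treated with laminin (10 μg/ml) plus test compound for 12 h. Conditioned-medium proteins run on 10% SDS-PAGE containing 1 mg/ml gelatin. Gel incubated in reaction buffer; gelatinolytic zone of MMP-2 visualised by Coomassie Blue staining.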

A further series relates to A549-RFP cells. In words: A549-RFP left ventricle injection metastasis model. The format is in vivo, mouse. To be noted: 100 mg/kg oral once a day. The method in brief: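 1×10^6 stable A549-RFP cells injected into the left ventricle of anaesthetised 6-week-old female BALB/cAnCr nude mice, n=10 per group. Test compound or 0.5% methyl cellulose given orally once daily from day 1 for 130 days. RFP signal of 5 random mice imaged by IVIS weekly, weeks 4–7. Body weight taken twice weekly for 50 days; survival followed to day 130.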

In a further series the target is KRS (Homo sapiens, UniProt Q15046). As to the kind of experiment: KRS aminoacylation enzymatic assay. To be noted: 0 to 40 μM. The format is biochemical. The method in brief: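 KRS pre-incubated with test compound (0 to 40 μM final) for 30 min at 4°C before the aminoacylation reaction. Reaction aliquots quenched and precipitated on filter plates, washed, eluted with 0.2 M NaOH, and counted on a scintillation plate reader.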
Sequence of KRS (Q15046 whole entry): as the sequence (Q15046 whole entry, the tested form may be a part) above

Series [2] deals with H226 cells. In words: Transwell cell migration assay. It is filed as cell-based, human. The method in brief: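 H226 cells (1×10^5 per well) placed in the top chamber of a laminin-coated (10 μg/ml) 8.0 μm polycarbonate Transwell and left to migrate for 12 h with test compound. Migrated cells fixed in 70% methanol and stained with hematoxylin. Non-migrants swabbed off; cells counted in 3 random ×20 fields.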

Series [3] is described as follows: Hematological metrics and blood chemistry in ICR mice. The format is in vivo, mouse. The following applies: high doses.
The next series addresses 37LRP (Homo sapiens, UniProt P08865). In words: SPR binding analysis. The method in brief: (§1)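 Proteins immobilised at 30 μg/ml in 10 mM sodium acetate pH 5.0 on a CM5 chip: His-KRS WT, 1–207 and 220–597, plus GST-37LRP. Test compound in PBS with 0.05% Tween 20 and 2% DMSO, flowed at 20 μl/min, 25°C; binding read as RU change. For GST-tagged proteins, GST-only RU subtracted. Apparent constants fitted to 1:1 binding with drifting baseline.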
Background: In SPR one partner is held on a chip, and binding of the other changes the refractive index at the surface.

For series [4], the target named is T1, KRS–LR interaction (Homo sapiens, UniProt Q15046). In words: Comparison of YH16899 with BC-K01 across functional assays. To be noted: most of the assays tested.
T1 sequence (Q15046 whole entry): as the sequence (Q15046 whole entry, the tested form may be a part) above
Another series deals with KRS–67LR interaction (Homo sapiens, UniProt Q15046). In words: In vitro pull-down and IP assays. It is filed as binding. An outline of the steps:
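In vitro: 37LRP radiolabelled by coupled transcription/translation, mixed with 1 μg GST–KRS plus test compound, then GST pull-down; bound 37LRP detected by autoradiography. IP: Myc-KRS-transfected H226 cells pretreated with laminin 10 μg/ml for 1 h in serum-free medium, then test compound for 4 h. Lysates or membrane/cytosol fractions then used for IP and immunoblotting.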

Another series addresses KRS1–207 (Homo sapiens, UniProt Q15046). As to the kind of experiment: SPR binding analysis. The method in brief: as §1
The test system of series [5] is WI-26 cells. As to the kind of experiment: MTT cell viability assay. It is filed as cell-based. To be noted: 24 h. The method in brief:
(§2)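 1×10^4 cells per well in 96-well plates; preincubated 1 h with laminin, then exposed to test compound for 24 h in serum-free medium. MTT (stock 5 mg/ml, diluted 10-fold) added for 30 min. Crystals dissolved in DMSO; absorbance read at […].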

The test system of series [6] is WI-26 cells. As to the kind of experiment: Transwell cell migration assay. The format is cell-based. To be noted: read-out: IC50 for inhibition of migration of WI-26.
Series [7] relates to H226 cells. In words: MTT cell viability assay. It is filed as cell-based, human. The following applies: 24 h. An outline of the steps: as §2
Series [8] has as its system H226 cells. As to the kind of experiment: Total protein synthesis. The format is cell-based, human. The method in brief:
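Compound-treated H226 cells held 30 min in Met-free medium, then labelled with [³⁵S]Met for 2 h. Cells returned to complete medium for 4 h, then lysed; radioactivity measured by scintillation counting. Lys variant used Lys-free medium and [³H]Lys.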

For series [9], the system named is H226 cells. As to the kind of experiment: Matrigel invasion assay. It is filed as cell-based, human. An outline of the steps: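 Upper chamber of Transwell (8.0 μm pore polycarbonate) coated with Matrigel 1 mg/ml in cold serum-free medium and set 4 h at 37°C. H226 cells seeded on top; lower chamber held medium with laminin 10 μg/ml. Cells exposed to test compound for 24 h. Invaded cells fixed in 70% methanol, hematoxylin-stained, and counted in 3 random ×20 fields. Mean ± s.d.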

The next series relates to 4T1 cells. As to the kind of experiment: 4T1 mammary fat pad breast cancer metastasis model. To be noted: oral, 100 and 300 mg/kg. The format is in vivo, mouse. An outline of the steps: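 4×10^4 4T1 cells injected into the surgically exposed No. 2 mammary fat pad of anaesthetised 7-week-old female BALB/cAnCr mice. Primary tumours (100–150 mm³) resected on day 10. Groups of n=5 balanced by resected tumour weight. Test compound or 0.5% methyl cellulose given orally once daily from day 1 after resection. Lungs excised at day 28 post-injection, fixed in Bouin's solution, and pulmonary nodules counted.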

Series [10] concerns the target T1, KRS–LR interaction. As to the kind of experiment: Yeast two-hybrid. It is filed as cell-based. The following applies: Y2H, 50 μg/ml, 6-day incubation. An outline of the steps:
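Yeast EGY/SH cells co-expressing LexA–KRS and B42–LR grown in galactose medium lacking Ura, His, Trp and Leu, with compound at 50 μg/ml final. OD540 read after 6 days.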

SMILES strings stand for the structures. Some results are limits rather than exact numbers.

Sequence of KRS–67LR interaction (Q15046 whole entry): as the sequence (Q15046 whole entry, the tested form may be a part) above
Sequence of KRS1–207 (Q15046 1-207): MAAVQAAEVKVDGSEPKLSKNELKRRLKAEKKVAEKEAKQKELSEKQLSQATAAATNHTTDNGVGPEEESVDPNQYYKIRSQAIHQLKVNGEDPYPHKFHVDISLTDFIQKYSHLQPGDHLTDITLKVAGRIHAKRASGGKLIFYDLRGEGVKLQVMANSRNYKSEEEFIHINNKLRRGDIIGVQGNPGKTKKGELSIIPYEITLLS

Consider `CCC(C(=O)O)n1c(=NC(=O)c2cccc(C(F)(F)F)c2)sc2cc(F)c(F)cc21` (centres unmarked) [YH16899, 2-(5,6-difluoro-2-{[3-(trifluoromethyl)benzoyl]imino}benzo[d]thiazol-3(2H)-yl)butanoic acid], for which the “volume of distribution in vivo compared to BC-K01” value in series [1] was “better volume of distribution”. Also, the figures for the “effect on body weight” value in the series with Tg(MMTV-PyVT) mouse, in the series with A549-RFP cells and with 4T1 cells were “without affecting body weight”, “did not affect the body weight” and “little or no effect on body weight”, respectively. Moreover, in the series with Tg(MMTV-PyVT) mouse, the “reduction of pulmonary nodule formation” value is given as “approximately 70%”. Also, the “effect on level of 67LR in the plasma membrane” value with 67LR is listed as “decreased the amount of membranous 67LR”. Besides, the “change in KRS binding affinity to AIMP2” value at KRS–AIMP2 was “little or no change”. Moreover, the “effect on MMP-2” value in the series on MMP-2 is given as “suppressed the induction of MMP-2”. Moreover, the survival result in the series with A549-RFP cells (followed up to 130 days) is “greatly enhanced survival”. Moreover, in the series on A549-RFP cells (up to 7 weeks), the “reduction of average radiance (photon imaging)” value was “approximately 50%”. Further, the “effect on the catalytic activity of KRS” value at KRS is “little or no effect”. The IC50 is 8.5 ± 2.1 µM in the series on H226 cells [2] (Homo sapiens, NCI-H226, 12 h, read-out: IC50 for inhibition of H226 migration) and more than 50 µM in the series with WI-26 cells [6]. Besides, in series [3], the “side effects (hematological metrics and blood chemistry)” value is given as “few side effects”. Moreover, the “binding to 37LRP” value at 37LRP is “did not show significant binding”. In addition, on KRS–LR interaction [4], the “improvement of IC50 compared to BC-K01” value is reported as 3- to 6 fold. In addition, at KRS–67LR interaction, the “effect on binding of KRS and LR” value is listed as “hindered the interaction between the two proteins”. Also, the “binding to KRS1–207 compared with KRS1–597 and KRS220–597” value on KRS1–207 is “preferential binding”. For the same molecule, the “effect on cell viability” value in the series on WI-26 cells [5] and in the series with H226 cells [7] was “did not affect the cell viability” each time. Moreover, in the series with H226 cells [8], the “effect on cellular protein synthesis” value is recorded as “little or no effect”. Moreover, the “suppression of cell invasion” value with H226 cells [9] (H226 cells, Matrigel) was “approximately 85%”. Further, the “inhibition of tumor metastases to the lungs” value in the series with 4T1 cells (once a day) is given as “approximately 60%”.

On to `CCC(C(=O)O)n1c(=NC(=O)c2ccc(C)cc2)sc2ccccc21` (centres unmarked) [BC-K01, 2-(2-{[4-(methyl)benzoyl]imino}benzothiazol-3-yl)butanoic acid], for which, in the series on 67LR, the “effect on level of 67LR in the plasma membrane” value was “decreased the level of 67LR in the plasma membrane in a concentration-dependent manner”. Moreover, in the series with MMP-2, the “effect on MMP-2” value is given as “suppressed the activity of MMP-2”. Besides, in the series with H226 cells [2], the “effect on cell migration” value is on record as “suppressed”. Besides, the “effect on binding of KRS and LR” value at KRS–67LR interaction is reported as “reduced the binding of the two proteins”. In addition, the “inhibition of KRS–LR interaction without affecting KRS–AIMP2 and MRS–AIMP3 pairs” value on KRS–LR interaction [10] is listed as “specifically inhibited”. In addition, in the series with H226 cells [9], the “effect on cell invasion” value is on record as “suppressed”.

Source of the values: PMC4021855 (Nature chemical biology, 2013).
